Screening data (PubChem)
DNA FID counter – compounds displacing fluorescent DNA intercalator, primary screen, artefact control for HCV NS3 helicase inhibitor project, biochemical, FID fluorescence. inhibition, % at 7.9 µM. AID 1845, 2009. hit rate 0.17% among 290,000. DNA fluorescent intercalator displacement; in the data active = inhibition above about 37%;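 also: higher means more ethidium bromide displaced from hairpin DNA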
PLC-beta3 inh – human PLC-beta3 inhibitors, primary screen, biochemical, fluorescence. Purified PLC-beta3, fluorogenic substrate. hit rate 0.18% among 370,000. 1-phosphatidylinositol 4,5-bisphosphate phosphodiesterase beta-3 (Homo sapiens), Q01970. inhibition, % at 12.2 µM; in the data active = inhibition above about 11%
DDE Tn6 FP inh – inhibitors of Tn6 peptide binding to fibrin DD(E), primary screen, biochemical, fluorescence polarization, human fibrin, Tn6 probe; Fibrinogen beta chain (Homo sapiens), P02675; Fibrin DD(E) TRITC-Tn6 fluorescence polarization displacement; inhibition, % at 8.3 µM; hit rate 0.21% among 370,000; AID 720509, 2013;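 active = inhibition above a per-campaign cutoff: mean of compounds within control limits plus 3 SD, cut at about 15% in these data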
DDE Tn7 FP inh – inhibitors of Tn7 peptide binding to fibrin DD(E), primary screen, biochemical, fluorescence polarization, human fibrin, Tn7 probe; Fibrinogen beta chain (Homo sapiens), P02675; FP displacement of FITC-Tn7 peptide from fibrin DD(E); 0% = median of compound wells per plate; inhibition, % at 8.3 µM; hit rate 0.13% among 370,000;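 active = inhibition above the mean of compounds falling within the control limits plus 3 SD of them, cut at about 14% in these data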
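Also added: labelled Tn7 tracer, 0.1 µM; Assay system: human fibrin DD(E) protein; Amount: 2 µM fibrin DD(E); Schedule: 10 min compound pre-incubation, 3 h probe incubation at room temperature; Repeats: one replicate per compound; Read-out basis: percent inhibition; Measured by: fluorescence polarization of the labelled Tn7 tracer.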
PLCg1 inh – PLC-gamma1 enzyme inhibitors, primary screen, biochemical, fluorescence, purified enzyme; inhibition, % at 12.2 µM; hit rate 0.84% among 370,000; fluorogenic substrate; 1-phosphatidylinositol 4,5-bisphosphate phosphodiesterase gamma-1 (Homo sapiens), P19174; AID 720700, 2013; in the data active = inhibition above about 9.5%
Hits are given with their value; n = inactive; x = not tested or not shown. In the library only some 1.4% were active in any assay of this set; here they are far more common.

SMILES | DNA FID counter | PLC-beta3 inh | DDE Tn6 FP inh | DDE Tn7 FP inh | PLCg1 inh
Cc1cc(N2CCN(C)CC2)nc2ccc(NC(=S)N3CCN(c4ccc(F)cc4)CC3)cc12 | n | n | n | n | n
CC(=O)Nc1ccc(-c2ccnc3c2CC(C)(C(=O)Nc2ccccc2)O3)cc1 (configuration not stated) | x | n | n | n | n
CC1(C)Cc2c(sc(NC(=O)c3ccc(C(=O)c4ccccc4)cc3)c2C(N)=O)C(C)(C)N1 | 37 | n | n | n | n
Cc1scc(C(=O)N/N=C/c2ccsc2)c1C | n | n | n | n | n
O=C(O)COc1ccccc1C=NNC(=O)c1ccc(NS(=O)(=O)c2cccs2)cc1 | x | n | n | n | n
CC1(c2cccc(Br)c2)NC(=O)N(CC(=O)Nc2cccnc2Cl)C1=O (configuration not stated) | n | n | n | n | 10
Cc1ccc(C)c(NC(=O)COc2coc(CN3CCc4ccccc43)cc2=O)c1 | x | n | n | n | n
CC(=O)c1ccc(N2CCN(C(=O)CCN3C(=S)NC(C)(C)CC3C)CC2)cc1 (configuration not stated) | n | n | n | n | n
Cc1cc(N2CCN(C)CC2)nc2ccc(NC(=S)N3CCN(c4cccc(Cl)c4)CC3)cc12 | n | n | n | n | n
c1ccc(Cn2ncc3c(N4CCN(C(c5ccccc5)c5ccccc5)CC4)ncnc32)cc1 | n | n | n | n | n
Cc1ccc2oc(=O)c3cc(C(=O)NCCCN4CCCC(C)C4)sc3c2c1 (configuration not stated) | 39 | n | n | n | n
O=C(O)c1ccccc1C(=O)Nc1cc(C(F)(F)F)ccc1N1CCCC1 | n | n | n | n | 10
Cc1cccc2cc(CN(Cc3ccccc3)C(=S)NCCCN(C)C)c(=O)[nH]c12 | 48 | n | n | n | n
Cc1ccc(C)c(NC(=O)CN(C)C(=O)c2ccc(S(=O)(=O)N(C)c3ccccc3)cc2)c1 | x | n | n | n | n
C#CCOCCOCCOCCNc1nc(N2CCN(C(=O)[C@H](CCCCN)n3cc([C@@H](N)CO)nn3)CC2)nc(N2CCN(C(=O)[C@H](Cc3cc4ccccc4[nH]3)n3cc([C@@H](N)Cc4ccc(O)cc4)nn3)CC2)n1 | 55 | x | x | x | x
CC(=O)[C@@]1(O)CC[C@H]2[C@@H]3CCC4=CC(=O)CC[C@]4(C)[C@H]3[C@@H](O)C[C@@]21C | n | n | n | n | 11
CCOC(=O)C1(Cc2cccc(OC)c2)CCN(Cc2cc(OC)ccc2OC)CC1 | n | n | n | n | n
Cc1cc(C(=O)NN=C(Cc2ccccc2)Cc2ccccc2)c(C)o1 | n | n | n | n | n
O=C(N=C1N=C2C=CC(Br)=CN2Cc2ccccc21)c1ccc([N+](=O)[O-])cc1[N+](=O)[O-] | n | 11 | n | n | 13
CCCn1c(N)c(C(=O)CSc2nc3ccccc3s2)c(=O)[nH]c1=O | n | n | n | n | n
CN(C)CCNC(=O)c1ccc(Sc2ccc(Br)cc2)c([N+](=O)[O-])c1 | 39 | n | n | n | n
CN(C)c1ccc(N/C=C/C(=O)c2ccc(F)cc2)cc1 | n | x | x | x | x
CC(=O)c1cccc(NC(=O)C2CCN(S(=O)(=O)c3cccs3)CC2)c1 | n | n | n | n | n
CCn1c(C)c(C)c2cc(C(=O)Nc3cccc(Cl)c3)ccc21 | n | n | n | n | n
Cc1cc(NC(=O)c2ccc3[nH]c(C)c(C)c3c2)ccn1 | 37 | n | n | n | n
SMILES | DNA FID counter | PLC-beta3 inh | DDE Tn6 FP inh | DDE Tn7 FP inh | PLCg1 inh
CC1CCN(S(=O)(=O)c2ccc(NC(=O)Cn3nnc(-c4ccccc4)n3)cc2)CC1 | n | n | 19 | n | n
C/C(=N\NC(=O)c1nnn(-c2nonc2N)c1CSc1ccc(C)cc1)c1ccco1 | n | n | n | n | n
CCOC(=O)c1c(NC(=O)CSc2nnnn2-c2ccccc2)sc2c1CC(C)(C)NC2(C)C | 41 | n | n | n | n
CCOC(=O)N1CCN(S(=O)(=O)c2ccc(C(=O)Nc3sc4c(c3C(N)=O)CC(C)(C)NC4(C)C)cc2)CC1 | 41 | n | n | n | n
COCCn1c(SCC(=O)N2CCCc3ccccc32)nnc1-c1ccco1 | n | n | n | n | n
CC(C)N(CCNCC(O)COc1ccc(C(C)(C)c2ccccc2)cc1)C(C)C (configuration not stated) | 42 | n | n | n | n
COC(=O)C1(C)NC(c2ccc(O)cc2)C2C(=O)N(c3ccc(F)cc3)C(=O)C21 (configuration not stated) | n | n | n | n | 15
